Data set [1] is described as follows: Stability of the compound in simulated gastric fluid at 10 uM by HPLC-UV analysis. It is filed as physicochemical. The settings on record: simulated gi fluid. The procedure, abridged: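 Simulated gastric and intestinal fluids made to USP specifications. Compound at 10 μM incubated in SGF sampled at 0, 15, 30 and 60 min, and in SIF at 0, 30, 60, 90 and 120 min. Mean ± SEM.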

The nature of data set [2]: Selectivity index, ratio of CC50 for African green monkey Vero cells to IC50 for Leishmania donovani MHOM/IN/80/Dd8 intracellular amastigote form expressing luciferase gene infected in mouse J774A1 cells. It is filed as functional, J774.A1. In outline:
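Ratio of CC₅₀ in Vero cells (72 h MTT) to IC₅₀ against luciferase-expressing amastigotes in J774A.1 macrophages (72 h luminescence).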

Data set [3] deals with J774.A1. In words: Increase in IL-12 production in mouse J774A1 cells infected with Leishmania donovani at IC50 concentration after 24 hrs by sandwich ELISA relative to control. It is filed as functional. The procedure, abridged:
(§1)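 J774A.1 macrophages (1 × 10⁶) infected with Leishmania at 1:10, treated in 6-well plates at the compound's IC₅₀ concentration, 37 °C, CO₂. Supernatants from normal, infected-untreated and infected-treated cells collected after 24 h. IL-12, TNF-α, IL-10 and TGF-β measured by sandwich ELISA at 450 nm, in pg/mL. Two independent experiments in duplicate, mean ± SD; Student's t test against infected control.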

Data set [4] is described as follows: Apparent oral volume of distribution in Syrian golden hamster at 100 mg/kg, po administered via gavage as single dose by HPLC-UV analysis. Also on record: dose 100 mg/kg, route oral. It is filed as ADME, organism-based, Mesocricetus auratus. The settings on record: in vivo. In outline: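 Male Syrian golden hamsters (100 ± 15 g) given a single oral dose of 100 mg/kg. Plasma stored at −70 °C and assayed by HPLC-UV. Concentration–time profiles analysed non-compartmentally; values mean ± SD.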

For data set [5], the system named is Leishmania donovani. Put plainly: Antileishmanial activity against Leishmania donovani MHOM/IN/80/Dd8 amastigotes infected in syrian golden hamster assessed as decrease in parasite count in spleen at 50 mg/kg/day, po for 5 days measured on day 28 after last dose administration by giemsa staining. It is filed as functional. The note with it: MHOM/IN/80/Dd8, Spleen. The procedure, abridged:
(§2)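 Golden hamsters of either sex infected intracardially with 1 × 10⁷ L. donovani Dd8 amastigotes. After 15−20 days, pretreatment spleen biopsy; animals with +1 grade infection (5−10 amastigotes/100 spleen cell nuclei) used, 5−6 per compound. Aqueous suspensions dosed IP or PO for 5−10 consecutive days starting 2 days after biopsy. Splenic biopsies on day 7 and 28 after last dose, Giemsa counts; PI = 100 − [(ANAT×100)/(INAT×TIUC)].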

Data set [6] relates to Leishmania donovani. In words: Induction of early apoptosis in Leishmania donovani MHOM/IN/80/Dd8 promastigotes at 0.78 uM after 6 hrs by Annexin V-FITC/propidium iodide staining based flow cytometry (reference value: 13.70%). It is filed as functional.
For data set [7], the system named is Leishmania donovani. In words: Antileishmanial activity against intracellular amastigote form of Leishmania donovani MHOM/IN/80/Dd8 expressing luciferase gene infected in mouse J774A1 cells after 72 hrs by luminescence analysis. It is filed as functional, organism-based. The note with it: MHOM/IN/80/Dd8, J774.A1, 72 h. In outline: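 J774A.1 macrophages (4 × 10⁴/mL, RPMI-1640 + 10% HIFBS, 37 °C, 5% CO₂), after 24 h infected with stationary-phase luciferase promastigotes (4 × 10⁵/mL). Free parasites washed off after 24 h. Compound added at up to 7 dilutions from 40 μM for 72 h. Luminescence read after Steady Glo in PBS. IC₅₀ from four-parameter Hill fit; at least duplicate measurements.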

The test system of data set [8] is Leishmania donovani. Put plainly: Induction of apoptosis in Leishmania donovani MHOM/IN/80/Dd8 promastigotes assessed as drop in mitochondrial membrane potential at 0.78 uM after 72 hrs by JC-1 dye based flow cytometry (reference value: 5.87%). It is filed as functional.
The subject of data set [9] is Leishmania donovani. Put plainly: Antileishmanial activity against Leishmania donovani MHOM/IN/80/Dd8 amastigotes infected in syrian golden hamster assessed as decrease in parasite count in spleen at 100 mg/kg/day, po for 5 days measured on day 28 after last dose administration by giemsa staining. It is filed as functional. The note with it: MHOM/IN/80/Dd8, Spleen. The procedure, abridged: as §2

Data set [10] relates to Leishmania donovani. In words: Induction of apoptosis in Leishmania donovani MHOM/IN/80/Dd8 promastigotes assessed as drop in mitochondrial membrane potential at 0.78 uM after 48 hrs by JC-1 dye based flow cytometry (reference value: 5.87%). It is filed as functional.
Data set [11] deals with Leishmania donovani. In words: Induction of apoptosis in Leishmania donovani MHOM/IN/80/Dd8 promastigotes assessed as drop in mitochondrial membrane potential at 0.78 uM after 6 hrs by JC-1 dye based flow cytometry (reference value: 5.87%). It is filed as functional.
The test system of data set [12] is Leishmania donovani. In words: Induction of early apoptosis in Leishmania donovani MHOM/IN/80/Dd8 promastigotes at 0.78 uM after 24 hrs by Annexin V-FITC/propidium iodide staining based flow cytometry (reference value: 13.70%). It is filed as functional.
Data set [13] can be described thus: In vitro metabolic stability in syrian golden hamster liver S9 fraction at 10 uM in absence of NADPH. It is filed as ADME, Mesocricetus auratus. The note with it: s9, 10 µM. The procedure, abridged: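 Hamster liver S9 (2 mg/mL protein), 50 mM Tris, 20 mM MgCl₂, 2 mM NADPH preincubated 10 min, then compound added at 10 μM final (1% organic) at 37 °C in triplicate. Sampled 0−60 min; no-NADPH control sampled at 0, 15, 30 and 60 min. Quenched with ice-cold methanol, extracted by LLE. Data as % parent remaining versus 0 min; testosterone as positive control.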

The subject of data set [14] is Leishmania donovani. In words: Induction of necrosis in Leishmania donovani MHOM/IN/80/Dd8 promastigotes at 0.78 uM after 72 hrs by Annexin V-FITC/propidium iodide staining based flow cytometry. It is filed as functional, organism-based.
The test system of the next data set is Syrian golden hamster. In words: Toxicity in Syrian golden hamster at 100 mg/kg, po administered via gavage as single dose. The note with it: in vivo. Also on record: dose 100 mg/kg, route oral. It is filed as organism-based, Mesocricetus auratus.
Data set [15] has as its system J774.A1. In words: Decrease in TGF-beta production in mouse J774A1 cells infected with Leishmania donovani at IC50 concentration after 24 hrs by sandwich ELISA relative to control. It is filed as functional. In outline: as §1

Here are results for one compound from ChEMBL document CHEMBL3259690, “Synthesis, structure-activity relationships, and biological studies of chromenochalcones as potential antileishmanial agents” (J Med Chem, 2014).

Calls of active or inactive are those of the source. The calls are words filed in the database; no cut-off is given here.

On to `CC(C)=CCCC1(C)C=Cc2c(ccc(C(=O)/C=C/c3cccnc3)c2O)O1` (stereo unspecified), for which the Stability result in data set [1] and in [13] was “Stable” throughout. For the same compound, the “Ratio CC50/IC50” value in data set [2] is reported as 7.5. In addition, the “fold change (FC)” value with J774.A1 [3] was 16; in the data set with J774.A1 [15], 4.08. Besides, in data set [4], the Vd/F worked out at 392 L/kg. Also, the inhibition in vivo at 50 mg/kg/day in the data set with Leishmania donovani [5] is 55.4%. The Activity is listed as 27.04% in the data set with Leishmania donovani [6]; 69.59% in the data set with Leishmania donovani [8]; 61.67% with Leishmania donovani [10]; 10.47% in the data set on Leishmania donovani [11]; 30.79% in the data set with Leishmania donovani [12]; “Non-toxic” in the data set with Syrian golden hamster. Also, in the data set on Leishmania donovani [7], the IC50 stood at 5.4 µM. Moreover, the inhibition in vivo at 100 mg/kg/day in the data set with Leishmania donovani [9] came to 84.5%. Besides, the outcome in the data set with Leishmania donovani [14] was inactive.
